Experimental data taken from ChEMBL document CHEMBL5233202, “Metabolically stable apelin-analogues, incorporating cyclohexylalanine and homoarginine, as potent apelin receptor activators” (RSC Med Chem, 2021).
pEC50, pKi: −log10 of the molar value. Non-standard residues stand in square brackets, D forms with d. Residues, ends and D or L forms follow the SMILES beside them. Phe(4-Br) = N[C@@H](Cc1ccc(Br)cc1)C(=O)O; hArg = N=C(N)NCCCC[C@H](N)C(=O)O; Cha = N[C@@H](CC1CCCCC1)C(=O)O; NMeL = CN[C@@H](CC(C)C)C(=O)O; Nle = CCCC[C@H](N)C(=O)O; Aib = CC(C)(N)C(=O)O

Key:
Mus musculus [1] = experiment: Hypotensive effect in anesthetized wild type mouse assessed as change in mean arterial blood pressure at 1.4 uM/Kg, iv administered via right jugular vein measured for 60 mins; assay type: functional; conditions: 1 h
Method in brief: (§1)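 Anesthetized mice received peptide at 1.4 μM kg−1 body weight, or equal-volume saline, by injection into the right jugular vein (n = 3). HR, MABP, SBP and DBP were recorded from blood pressure traces and reported as mean ± S.E.M.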

[2] = Stability in human plasma assessed as half life at 1 mM measured for 24 hrs by LC-MS analysis; assay type: ADME, cell-free
Method in brief: (§2)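 Plasma (20 μL, human or murine) prewarmed to 37 °C, then 5 μL of 1 mM peptide added and incubated at 37 °C. Samples quenched at 1, 3, 6 and 24 h with 6 M GuHCl/80% ACN and Dans-YVG internal standard, centrifuged, solid-phase extracted and analyzed by LC-MS. Peptide/standard peak-area ratio normalized to 0 h; triplicates.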

Mus musculus [3] = experiment: Hypotensive effect in anesthetized wild type mouse assessed as total time duration of hypotensive effect at 1.4 uM/Kg, iv administered via right jugular vein measured for 60 mins; assay type: functional; conditions: 1 h; method in brief: as §1
Apelin receptor [4] = target: T1, Apelin receptor (Homo sapiens, UniProt P35414); experiment: Activation of recombinant human APJ receptor expressed in rat Chem-5 cells assessed as increase in Ca2+ mobilization by FLIPR Calcium 6-QF fluorescent dye based assay; assay type: cell-based
T1 sequence (P35414 whole entry): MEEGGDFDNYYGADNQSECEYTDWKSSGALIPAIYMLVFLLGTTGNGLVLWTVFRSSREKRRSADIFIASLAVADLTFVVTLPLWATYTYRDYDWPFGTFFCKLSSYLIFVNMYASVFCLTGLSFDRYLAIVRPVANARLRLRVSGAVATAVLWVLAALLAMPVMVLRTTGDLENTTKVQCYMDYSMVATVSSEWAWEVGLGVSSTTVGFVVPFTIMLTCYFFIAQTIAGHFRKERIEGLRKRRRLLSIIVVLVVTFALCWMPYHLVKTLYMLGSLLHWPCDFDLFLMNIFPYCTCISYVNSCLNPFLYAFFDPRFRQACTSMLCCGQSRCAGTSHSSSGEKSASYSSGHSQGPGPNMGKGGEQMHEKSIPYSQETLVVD
Method in brief: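 Frozen Chem-5 cells stably expressing human APJ, thawed per supplier protocol, loaded 1 h with Calcium 6-QF dye in HBSS/20 mM HEPES/0.2% DMSO/2.5 mM probenecid, pH 7.6. Cells washed three times and rested 10 min, then read on FLIPR. Agonist response taken as maximum fluorescence change over baseline. pEC50 from four-parameter logistic fit; triplicates.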

Neprilysin (NEP) = Neprilysin (NEP) (Homo sapiens, UniProt P08473); experiment: Proteolytic stability assessed as recombinant human NEP-mediated compound degradation by measuring half life incubated for 24 hrs by LC-MS analysis; assay type: ADME; conditions: recombinant human neprilysin (NEP)
Sequence of Neprilysin (NEP) (P08473 whole entry): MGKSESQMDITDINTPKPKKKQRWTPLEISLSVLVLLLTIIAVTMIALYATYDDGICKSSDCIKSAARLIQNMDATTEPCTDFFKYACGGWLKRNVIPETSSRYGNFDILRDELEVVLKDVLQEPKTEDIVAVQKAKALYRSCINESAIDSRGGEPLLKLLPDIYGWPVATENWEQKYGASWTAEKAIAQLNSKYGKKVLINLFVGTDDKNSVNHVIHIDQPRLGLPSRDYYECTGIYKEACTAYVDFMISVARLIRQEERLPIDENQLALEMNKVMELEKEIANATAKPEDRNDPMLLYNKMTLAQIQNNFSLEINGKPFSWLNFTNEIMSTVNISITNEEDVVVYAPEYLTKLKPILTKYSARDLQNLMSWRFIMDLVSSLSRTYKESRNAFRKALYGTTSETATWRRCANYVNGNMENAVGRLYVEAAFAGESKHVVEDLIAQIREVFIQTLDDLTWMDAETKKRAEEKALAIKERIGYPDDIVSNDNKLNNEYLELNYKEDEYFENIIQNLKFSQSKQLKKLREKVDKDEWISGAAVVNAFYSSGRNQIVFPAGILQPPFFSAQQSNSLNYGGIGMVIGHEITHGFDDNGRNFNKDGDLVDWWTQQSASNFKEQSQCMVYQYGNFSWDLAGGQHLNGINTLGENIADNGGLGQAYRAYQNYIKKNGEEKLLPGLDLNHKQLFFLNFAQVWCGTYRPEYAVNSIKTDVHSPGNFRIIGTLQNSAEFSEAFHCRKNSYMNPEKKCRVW

Apelin receptor [5] = target: T2, Apelin receptor (Rattus norvegicus, UniProt Q9JHG3); experiment: Displacement of [125I]-pyr-1-apelin-13 from EGFP tagged rat apelin receptor expressed in CHO cell membrane incubated for 3 hrs by gamma counter analysis; assay type: cell membranes
T2 sequence (Q9JHG3 whole entry): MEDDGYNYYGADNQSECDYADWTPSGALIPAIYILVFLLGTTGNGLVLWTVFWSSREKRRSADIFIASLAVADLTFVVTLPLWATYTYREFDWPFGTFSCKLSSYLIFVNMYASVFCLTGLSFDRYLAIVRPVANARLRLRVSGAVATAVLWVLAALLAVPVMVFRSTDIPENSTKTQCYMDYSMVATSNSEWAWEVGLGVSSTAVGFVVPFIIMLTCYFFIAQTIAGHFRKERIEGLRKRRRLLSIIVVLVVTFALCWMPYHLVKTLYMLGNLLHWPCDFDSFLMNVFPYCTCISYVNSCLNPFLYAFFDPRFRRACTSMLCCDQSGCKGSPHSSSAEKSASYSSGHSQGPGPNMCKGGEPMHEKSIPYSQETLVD
Method in brief: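 Crude membranes (1 μg/assay) from CHO cells stably expressing wild-type rat APJ-EGFP, incubated 3 h at 20 °C with 0.2 nM [125I]-pyr-1-apelin-13 (Lys8 Bolton–Hunter monoiodinated) and competitor at various concentrations. Binding buffer: 50 mM HEPES, 5 mM MgCl2, 1% BSA, pH 7.5. Quenched with cold buffer, GF/C filtered and washed, gamma counted; triplicates.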

[6] = Stability in mouse plasma assessed as half life at 1 mM measured for 24 hrs by LC-MS analysis; assay type: ADME, cell-free; method in brief: as §2
[7] = Protein binding in pooled human plasma at 100 uM incubated for 3 hrs by equilibrium dialysis method; assay type: ADME, cell-free; conditions: read-out: PPB (converted)
Method in brief: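 Equilibrium dialysis. DMSO stock (1 mM) diluted to 100 μM final in 55% pooled human plasma stabilized with EDTA and MLN-4760, dialyzed against PBS pH 7.4 at 37 °C, 120 rpm, 3 h. Retentate diluted with PBS and dialysate with plasma, then quenched with 10% TFA/acetonitrile. Dans-YVG internal standard added, centrifuged, LC-MS.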

Neprilysin = Neprilysin (Homo sapiens, UniProt P08473); experiment: Proteolytic stability assessed as recombinant human NEP-mediated compound degradation incubated for 24 hrs by LC-MS analysis; assay type: ADME
Sequence of Neprilysin (P08473 whole entry): as the sequence (P08473 whole entry) above
Method in brief: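 Recombinant human NEP diluted to 2 ng μL−1 in NEP-B buffer and preincubated 10 min at 37 °C. Peptide (1 mM aqueous solution) added and incubated at 37 °C. Aliquots taken at 0, 2, 10, 20 and 48 h, quenched and quantified by LC-MS; triplicate per time point.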

Compound | Activity (Mus musculus [1]) [mmHg] | half-life at 1000 µM [2] [h] | Time (Mus musculus [3]) [min] | pEC50 (Apelin receptor [4]) | half-life (Neprilysin (NEP)) [h] | pKi (Apelin receptor [5]) | half-life at 1000 µM [6] [h] | fraction unbound at 3 h, 100 µM [7] | Stability (Neprilysin)
CCCC[C@H](NC(=O)[C@@H]1CCCN1C(=O)CNC(=O)[C@H](CCCCN)NC(=O)[C@H](Cc1c[nH]cn1)NC(=O)[C@H](CO)NC(=O)[C@H](CC(C)C)N(C)C(=O)[C@H](CCCNC(=N)N)NC(=O)[C@@H]1CCCN1C(=O)[C@H](CCCNC(=N)N)NC(=O)[C@@H]1CCC(=O)N1)C(=O)NC(C)(C)C(=O)N[C@@H](Cc1ccc(Br)cc1)C(=O)O | 9.52 | 3.54 | 26 | 8.17 | 40.3 |  |  |  | 
CCCC[C@H](NC(=O)[C@@H]1CCCN1C(=O)CNC(=O)[C@H](CCCCN)NC(=O)[C@H](Cc1c[nH]cn1)NC(=O)[C@H](CO)NC(=O)[C@H](CC(C)C)NC(=O)[C@H](CCCNC(=N)N)NC(=O)[C@@H]1CCCN1C(=O)[C@H](CCCNC(=N)N)NC(=O)[C@@H]1CCC(=O)N1)C(=O)NC(C)(C)C(=O)N[C@@H](Cc1ccc(Br)cc1)C(=O)O | 23.88 | 0.81 | 60 | 8.37 | 10.3 |  |  |  | 
CCCC[C@H](NC(=O)[C@@H]1CCCN1C(=O)CNC(=O)[C@H](CCCCN)NC(=O)[C@H](Cc1c[nH]cn1)NC(=O)[C@H](CO)NC(=O)[C@H](CC(C)C)NC(=O)[C@H](CCCCNC(=N)N)NC(=O)[C@@H]1CCCN1C(=O)[C@H](CCCNC(=N)N)NC(=O)[C@@H]1CCC(=O)N1)C(=O)NC(C)(C)C(=O)N[C@@H](Cc1ccc(Br)cc1)C(=O)O | 26.44 | 1.31 | 60 | 8.66 | 19 | 9.17 |  |  | 
CCCC[C@H](NC(=O)[C@@H]1CCCN1C(=O)CNC(=O)[C@H](CCCCN)NC(=O)[C@H](Cc1c[nH]cn1)NC(=O)[C@H](CO)NC(=O)[C@H](CC1CCCCC1)NC(=O)[C@H](CCCCNC(=N)N)NC(=O)[C@@H]1CCCN1C(=O)[C@H](CCCNC(=N)N)NC(=O)[C@@H]1CCC(=O)N1)C(=O)NC(C)(C)C(=O)N[C@@H](Cc1ccc(Br)cc1)C(=O)O | 15.33 | 2.58 | 57 | 8.43 | 21.9 | 9.43 |  |  | 
CCCC[C@H](NC(=O)[C@@H]1CCCN1C(=O)CNC(=O)[C@H](CCCCN)NC(=O)[C@H](Cc1c[nH]cn1)NC(=O)[C@H](CO)NC(=O)[C@H](CC1CCCCC1)NC(=O)[C@H](CCCNC(=N)N)NC(=O)[C@@H]1CCCN1C(=O)[C@H](CCCNC(=N)N)NC(=O)[C@@H]1CCC(=O)N1)C(=O)NC(C)(C)C(=O)N[C@@H](Cc1ccc(Br)cc1)C(=O)O | 0.23 | 1.77 | 15 | 8.62 | 22.1 | 9.24 |  |  | 
CCCC[C@H](NC(=O)[C@@H]1CCCN1C(=O)CNC(=O)[C@H](CCCCN)NC(=O)[C@H](Cc1c[nH]cn1)NC(=O)[C@H](CO)NC(=O)[C@H](CC1CCCCC1)NC(=O)[C@H](CCCNC(=N)N)NC(=O)[C@@H]1CCCN1C(=O)[C@H](CCCNC(=N)N)NC(=O)[C@H](CCC(N)=O)NC(=O)[C@H](CCCNC(=N)N)NC(=O)[C@H](CCCNC(=N)N)NC(=O)[C@H](Cc1ccccc1)NC(=O)[C@@H](N)CCCCN)C(=O)NC(C)(C)C(=O)N[C@@H](Cc1ccc(Br)cc1)C(=O)O (H-KFRRQRPR[Cha]SHKGP[Nle][Aib][Phe(4-Br)]-OH) | 19.72 | 4.34 | 60 | 8.42 | 47 | 8.80 |  |  | 
CCCC[C@H](NC(=O)[C@@H]1CCCN1C(=O)CNC(=O)[C@H](CCCCN)NC(=O)[C@H](Cc1c[nH]cn1)NC(=O)[C@H](CO)NC(=O)[C@H](CC(C)C)N(C)C(=O)[C@H](CCCNC(=N)N)NC(=O)[C@@H]1CCCN1C(=O)[C@H](CCCNC(=N)N)NC(=O)[C@H](CCC(N)=O)NC(=O)[C@H](CCCNC(=N)N)NC(=O)[C@H](CCCNC(=N)N)NC(=O)[C@H](Cc1ccccc1)NC(=O)[C@@H](N)CCCCN)C(=O)NC(C)(C)C(=O)N[C@@H](Cc1ccc(Br)cc1)C(=O)O (H-KFRRQRPR[NMeL]SHKGP[Nle][Aib][Phe(4-Br)]-OH) | 31.98 | 8.29 | 60 | 8.56 | > 48 |  | 0.99 | 0.45 | 
CCCC[C@H](NC(=O)[C@@H]1CCCN1C(=O)CNC(=O)[C@H](CCCCN)NC(=O)[C@H](Cc1c[nH]cn1)NC(=O)[C@H](CO)NC(=O)[C@H](CC(C)C)NC(=O)[C@H](CCCCNC(=N)N)NC(=O)[C@@H]1CCCN1C(=O)[C@H](CCCNC(=N)N)NC(=O)[C@H](CCC(N)=O)NC(=O)[C@H](CCCNC(=N)N)NC(=O)[C@H](CCCNC(=N)N)NC(=O)[C@H](Cc1ccccc1)NC(=O)[C@@H](N)CCCCN)C(=O)NC(C)(C)C(=O)N[C@@H](Cc1ccc(Br)cc1)C(=O)O (H-KFRRQRP[hArg]LSHKGP[Nle][Aib][Phe(4-Br)]-OH) | 40.45 | 3.06 | 60 | 8.17 | 40.6 | 9.08 |  |  | 
CCCC[C@H](NC(=O)[C@@H]1CCCN1C(=O)CNC(=O)[C@H](CCCCN)NC(=O)[C@H](Cc1c[nH]cn1)NC(=O)[C@H](CO)NC(=O)[C@H](CC1CCCCC1)NC(=O)[C@H](CCCCNC(=N)N)NC(=O)[C@@H]1CCCN1C(=O)[C@H](CCCNC(=N)N)NC(=O)[C@H](CCC(N)=O)NC(=O)[C@H](CCCNC(=N)N)NC(=O)[C@H](CCCNC(=N)N)NC(=O)[C@H](Cc1ccccc1)NC(=O)[C@@H](N)CCCCN)C(=O)NC(C)(C)C(=O)N[C@@H](Cc1ccc(Br)cc1)C(=O)O (H-KFRRQRP[hArg][Cha]SHKGP[Nle][Aib][Phe(4-Br)]-OH) | 44.9 | 6.28 | 60 | 8.36 | 46.4 | 8.96 | 0.52 | 0.35 | 
CCCC[C@H](NC(=O)[C@@H]1CCCN1C(=O)CNC(=O)[C@H](CCCCN)NC(=O)[C@H](Cc1c[nH]cn1)NC(=O)[C@H](CO)NC(=O)[C@H](CC(C)C)N(C)C(=O)[C@H](CCCCNC(=N)N)NC(=O)[C@@H]1CCCN1C(=O)[C@H](CCCNC(=N)N)NC(=O)[C@H](CCC(N)=O)NC(=O)[C@H](CCCNC(=N)N)NC(=O)[C@H](CCCNC(=N)N)NC(=O)[C@H](Cc1ccccc1)NC(=O)[C@@H](N)CCCCN)C(=O)NC(C)(C)C(=O)N[C@@H](Cc1ccc(Br)cc1)C(=O)O (H-KFRRQRP[hArg][NMeL]SHKGP[Nle][Aib][Phe(4-Br)]-OH) | 34.69 | 5.63 | 60 | 6.56 |  | 8.85 | 0.38 |  | Stable
